ChEMBL document CHEMBL3352765, “Synthesis and evaluation of the cytotoxic activity of 1,2-furanonaphthoquinones tethered to 1,2,3-1H-triazoles in myeloid and lymphoid leukemia cell lines” (Eur J Med Chem, 2014)
pIC50: −log10 of the molar value. Where a name gives a salt, the structure may show the parent alone.

How the values were obtained:
[1] = Induction of hemolysis in lamb blood erythrocytes at 1000 uM incubated for 10 mins by microplate reader method; assay type: cell-based, Ovis aries, Erythrocyte; conditions: sheep, read-out: Activity
Outline: (§1)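 Fresh lamb erythrocytes were collected by centrifugation at 1500 rpm for 15 min and washed three times in PBS with 10 mM glucose, pH 7.4. They were used at 4 × 10⁸/well in triplicate, with compounds at a final 1000 µM and retests at 200 µM. After centrifugation at 13,000 rpm for 15 min, supernatant absorbance was read at 540 nm. Results are given as % of complete hemolysis from water osmotic shock.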

MOLT-4 = experiment: Cytotoxicity against human MOLT4 cells after 48 hrs by Alamar blue assay; assay type: functional, cell-based; conditions: MOLT-4, 48 h
Outline: (§2)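 Cells seeded at 2.5 × 10⁴/well and exposed to compounds for 48 h in total. AlamarBlue was added before the end of the 48 h (CCRF-CEM 2 h, MOLT-4 6 h). Resorufin fluorescence was read at ex 560/em 590 nm. Triplicate wells at six or seven concentrations. Controls were cells with medium and up to 1% DMSO. IC50 is the concentration killing 50% of cells.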

CCRF-CEM = experiment: Cytotoxicity against human CCRF-CEM cells after 48 hrs by Alamar blue assay; assay type: functional, cell-based; outline: as §2
[2] = Cytotoxicity against human KG1 cells after 48 hrs by Alamar blue assay; assay type: functional, cell-based; conditions: KG-1, 48 h
Outline: (§3)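 Cells were seeded and exposed to compounds for 48 h in total: K562 at 2.5 × 10⁴/well, KG1 at 5.0 × 10⁴/well. AlamarBlue was added 4 h (K562) or 6 h (KG1) before the end. Fluorescence was read at ex 560/em 590 nm. Triplicate wells at six or seven concentrations. Vehicle controls contained up to 1% DMSO and defined 100% survival. Readout was IC50.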

K562 = experiment: Cytotoxicity against human K562 cells after 48 hrs by Alamar blue assay; assay type: functional, cell-based; conditions: K562, 48 h; outline: as §3
PBMC [3] = experiment: Cytotoxicity against normal human PBMC assessed as reduction in cell viability at 10 times anti-leukemic IC50 after 48 hrs by Alamar blue assay; assay type: cell-based
Outline: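 Gradient-isolated donor PBMCs (three donors), 5 × 10⁴/well in RPMI 1640 with 10% inactivated FBS. […] Viability was measured by AlamarBlue with 24 h dye incubation and fluorescence at ex 560/em 590 nm.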

PBMC [4] = experiment: Cytotoxicity against normal human PBMC assessed as reduction in cell viability at 10 uM after 48 hrs by Alamar blue assay; assay type: functional
PBMC [5] = experiment: Cytotoxicity against normal human PBMC assessed as reduction in cell viability after 48 hrs by Alamar blue assay; assay type: functional, cell-based
Outline: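 PBMCs were isolated from healthy-donor buffy coats by density gradient centrifugation and seeded at 5.0 × 10⁴/well in RPMI 1640 with 10% inactivated FBS. Exposure was 48 h, with AlamarBlue added for the final 24 h. Fluorescence was read at ex 560/em 590 nm. Triplicate wells at six or seven concentrations. IC50 was derived against vehicle controls.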

[6] = Induction of hemolysis in lamb blood erythrocytes at 200 uM incubated for 10 mins by microplate reader method; assay type: cell-based, Ovis aries; conditions: sheep, erythrocyte; outline: as §1
[7] = Cytotoxicity against human lymphocytes; assay type: cell-based; conditions: Lymphocyte
V79 = experiment: Cytotoxicity against Chinese hamster V79 cells; assay type: cell-based; conditions: Cricetulus griseus

| SMILES | hemolysis at 10 min, 1000 µM [1] | pIC50 (MOLT-4) | pIC50 (CCRF-CEM) | pIC50 [2] | pIC50 (K562) | Activity (PBMC [3]) | Activity (PBMC [4]) | pIC50 (PBMC [5]) | Activity [6] | pIC50 [7] | pIC50 (V79) |
| --- | --- | --- | --- | --- | --- | --- | --- | --- | --- | --- | --- |
| CC1(C)OC2=C(C(=O)C(=O)c3ccccc32)C1n1cc(-c2ccccc2)nn1 (stereo unspecified) | < 5% | 6.12 | 5.71 | 4.89 | 4.84 | Non-toxic | 30% |  |  |  |  |
| CC(C)CC(C)(O)c1cn(C2C3=C(OC2(C)C)c2ccccc2C(=O)C3=O)nn1 (stereo unspecified) | < 5% | 5.83 | 5.75 | 5.88 | 5.72 | > 80% |  |  |  |  |  |
| CC1(C)OC2=C(C(=O)C(=O)c3ccccc32)C1n1cc(COC2CCCCO2)nn1 (stereo unspecified) | < 5% | 5.69 | 5.50 | 5.25 | 5.74 | > 80% |  |  |  |  |  |
| CC(=O)OCc1cn(C2C3=C(OC2(C)C)c2ccccc2C(=O)C3=O)nn1 (stereo unspecified) | < 5% | 6.80 | 6.51 | 5.02 | 5.08 | > 80% |  |  |  |  |  |
| CCCCc1cn(C2C3=C(OC2(C)C)c2ccccc2C(=O)C3=O)nn1 (stereo unspecified) | < 5% | 5.72 | 5.43 | 5.42 | 5.42 | > 80% |  |  |  |  |  |
| CC1(C)OC2=C(C(=O)C(=O)c3ccccc32)C1n1cc(CCCCl)nn1 (stereo unspecified) | < 5% | 7.30 | 6.47 | 6.03 | 5.68 | > 80% |  | < 5.00 |  |  |  |
| CCC(C)(O)c1cn(C2C3=C(OC2(C)C)c2ccccc2C(=O)C3=O)nn1 (stereo unspecified) | < 5% | 5.70 | 5.45 | 5.25 | 5.86 | Non-toxic |  |  |  |  |  |
| CCCCCc1ccc(-c2cn(C3C4=C(OC3(C)C)c3ccccc3C(=O)C4=O)nn2)cc1 (stereo unspecified) | > 5% | 5.58 | 4.86 | 5.41 | 5.10 | > 80% |  |  | Non-toxic |  |  |
| CCCCCc1cn(C2C3=C(OC2(C)C)c2ccccc2C(=O)C3=O)nn1 (stereo unspecified) | < 5% | 5.64 | 4.56 | 4.52 | 5.57 | > 80% |  |  |  |  |  |
| COc1cccc2c1C(=O)c1c(O)c3c(c(O)c1C2=O)C[C@@](O)(C(=O)CO)C[C@@H]3O[C@H]1C[C@H](N)[C@H](O)[C@H](C)O1 [DOXORUBICIN HYDROCHLORIDE] |  | 7.15 | 6.82 |  |  | > 80% |  |  |  |  |  |
| CC1(C)OC2=C(C(=O)C(=O)c3ccccc32)C1n1cc(C2=CCCCC2)nn1 (stereo unspecified) | < 5% | 6.55 | 4.90 | 5.08 | 5.95 | > 80% |  |  |  |  |  |
| CC1(C)OC2=C(C(=O)C(=O)c3ccccc32)C1n1cc(CO)nn1 (stereo unspecified) | < 5% | 5.87 | 5.82 | 5.27 | 5.80 | > 80% |  |  |  |  |  |
| CC1(C)CC2=C(O1)c1ccccc1C(=O)C2=O [NOR-BETA-LAPACHONE] |  | 4.87 | 4.82 | 4.76 | 5.64 | > 80% |  |  |  | < 4.66 | 4.89 |
| CCCCCCc1cn(C2C3=C(OC2(C)C)c2ccccc2C(=O)C3=O)nn1 (stereo unspecified) | < 5% | 5.66 | 5.14 | 5.25 |  | > 80% |  |  |  |  |  |
| CCCc1cn(C2C3=C(OC2(C)C)c2ccccc2C(=O)C3=O)nn1 (stereo unspecified) | < 5% | 5.83 | 5.50 | 5.81 | 4.22 | > 80% |  |  |  |  |  |
| CC1(C)OC2=C(C(=O)C(=O)c3ccccc32)C1n1cc(C2(O)CCCCC2)nn1 (stereo unspecified) | < 5% | 5.59 | 5.55 | 5.31 | 5.82 | > 80% |  |  |  |  |  |
| CC(C)(O)c1cn(C2C3=C(OC2(C)C)c2ccccc2C(=O)C3=O)nn1 (stereo unspecified) | < 5% | 5.67 | 5.76 | 5.70 | 5.61 | > 80% |  |  |  |  |  |
| CC1(C)OC2=C(C(=O)C(=O)c3ccccc32)C1n1cc(C2CCCCC2)nn1 (stereo unspecified) | < 5% | 5.67 | 5.71 | 5.12 | 5.42 | Non-toxic |  |  |  |  |  |
| COc1ccc(-c2cn(C3C4=C(OC3(C)C)c3ccccc3C(=O)C4=O)nn2)cc1 (stereo unspecified) | < 5% | 4.46 | 4.93 | 4.12 | 5.04 | > 80% |  |  |  |  |  |
| CC1(C)OC2=C(C(=O)C(=O)c3ccccc32)C1n1cc(CCl)nn1 (stereo unspecified) | > 5% | 6.32 | 6.17 | 6.01 | 5.86 | Non-toxic |  |  | Non-toxic |  |  |
| CC1(C)OC2=C(C(=O)C(=O)c3ccccc32)C1N=[N+]=[N-] (stereo unspecified) |  | 5.44 | 5.50 | 5.22 | 5.80 | > 80% |  |  |  |  |  |
